Measurements: PMC8945107 (ACS Omega, 2022)

Key:
NCI-H460 = test: MTT antiproliferative assay, NCI-H460; type: cell-based; settings: Homo sapiens, NCI-H460, 48 h, read-out: IC50 NCI-H460
Summary of the method: (§1)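 Cells in 96-well plates were preincubated 24 h, then exposed to test compound 48 h. MTT solution (5 mg/mL stock) was added for 4 h, medium removed, formazan dissolved in DMSO, plate shaken 1 min and absorbance read at 570 nm. Three independent experiments.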

[1] = tested on: human bronchial epithelioid cells (HBE); test: MTT antiproliferative / cell viability assay, HBE; type: cell-based; settings: 48 h, read-out: IC50 HBE
Summary of the method: as §1

PC-3 = test: MTT antiproliferative assay, PC-3; type: cell-based; settings: Homo sapiens, PC-3, 48 h, read-out: IC50 PC-3
Summary of the method: as §1

A549 cells [2] = test: Vacuolization, fluorescence inverted microscope; type: cell-based, human; settings: 10 mM NAC with 2 μM 5e; vacuolization 12 h, MTT 24 h
Summary of the method: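 A549 cells were given 2 μM test compound for 12, 24 or 36 h, or 1–4 μM for 24 h, and photographed on an inverted fluorescence microscope. For antioxidant co-treatment, 10 mM NAC was combined with 2 μM compound. Vacuolization was imaged at 12 h, and viability was measured by MTT at 24 h (absorbance 570 nm after DMSO solubilisation).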

A549 cells [3] = test: Detection of intracellular ROS; type: cell-based, human; settings: 10 mM NAC with 2 μM 5e, 12 h
Summary of the method: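 A549 cells in 6-well plates were pretreated with NAC for 2 h, then treated with test compound. Afterward they were stained with 10 μM DCFH-DA in FBS-free medium for 0.5 h in the incubator and washed twice with PBS. Cells were collected, resuspended in PBS and analysed by flow cytometry.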

Row | SMILES | IC50 (NCI-H460) | IC50 [1] | IC50 (PC-3) | effect of NAC on vacuolization and cell death induced by 5e (A549 cells [2]) | effect of NAC on ROS level induced by 5e (A549 cells [3])
1 | COc1cccc2c1C(=O)c1c(O)c3c(c(O)c1C2=O)C[C@@](O)(C(=O)CO)C[C@@H]3O[C@H]1C[C@H](N)[C@H](O)[C@H](C)O1 [DOX, Doxorubicin] | 3140 ± 570 nM | 2540 ± 160 nM | 1130 ± 200 nM |  | 
2 | CC(=O)N[C@@H](CS)C(=O)O [NAC, N-acetylcysteine] |  |  |  | could not remarkably suppress vacuolization and cell death | could inhibit the level of ROS
